Laboratory results from the EternaBench riboswitch data.

Test system: MS2 coat protein
Assay: apparent Kd, MS2 coat protein; higher = weaker binding; RNA-MaP array; FMN 200 µM where present
In short: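 On Illumina sequencing-chip clusters, designs were transcribed by stalled E. coli RNA polymerase and titrated with SNAP-549-labelled MS2 coat protein (0.7 or 1.5 nM, doubling to 3 µM), without and then with constant ligand, in 100 mM Tris-HCl pH 7.5, 80 mM KCl, 4 mM MgCl2, BSA, DTT, yeast tRNA and Tween-20. Apparent Kd is the median of filtered per-cluster curve fits to green signal normalised to red-channel RNA signal and control-cluster median Fmax.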

[1] = designed as: OFF switch for flavin mononucleotide, no ligand
[2] = ligand present: flavin mononucleotide, designed as: OFF switch for flavin mononucleotide
[3] = designed as: ON switch for flavin mononucleotide, no ligand
[4] = ligand present: flavin mononucleotide, designed as: ON switch for flavin mononucleotide

Sequence	apparent Kd [1]	apparent Kd [2]	apparent Kd [3]	apparent Kd [4]
GUAUGUAAGGAGAAGGGCUACUGGUUGAAACCUGCGGCCUCUGGAACAUGAGGAUCACCCAUGUAGCAGGAUAUCCUUGCGUGA	222 nM	22.9 nM	–	–
GAUUGACAUGAGGAUCACCCAUGUGAGGAUAUCGGCCGGACCUUGUUAGCUUCCAUCGCGAGAAGGUACAUAGG	18.9 nM	18.4 nM	–	–
AUCAGCUCGUCAGGAUAUACGUCACUGCGUCAGCAGUGUGGUAAGAUCACAUGAGGAUCACCCAUGUAGAAGGGACGGGCUGAU	13.8 nM	253 nM	–	–
AAAAAUGGAGGAUAUACAUGAGGAUCACCCAUGUGUGGGCAUACUAUGUCGGCGUCAGGUAGAAGGCCAAAAAA	40.8 nM	48.9 nM	–	–
CAUGUCCUCACAGGAUAUGCACCACUUUGUGGUGCAGAAGGGUGGUAACAUGAGGAUCACCCAUGUGGACAUGAUAUAUUUAAU	–	–	523 nM	294 nM
CUUCGUGAUGCAGGAUAUGUUUGCUUUUUGCGCACAGAAGGGCAUCACAUGAGGAUCACCCAUGUGAGUAGAAAACCGUGGAAA	14.1 nM	79.3 nM	–	–
GAUCUGACAGGAUAUACAUGAGGAUCACCCAUGUGCGAGCUAGCGAAAGCUAGCUUAGGUAGAAGGGUCAGAUC	12.2 nM	18.1 nM	–	–
GUGACGAAUGUAGGAUAUGCUGAGGAAUACUCAGCAGAAGGACAUGAGGAUCACCCAUGUCAUCCUUAUAAUGAAUAACGUCAC	13.8 nM	18.3 nM	–	–
UUAAUUUGAGGAUAUACAUUUAACCACAUGAGGAUCACCCAUGUAAUAUCAUGUAUUUGUGUAGAAGGCAGAAUGC	18.8 nM	17.5 nM	–	–
GUAGCAUACCGAGGAUAUUCAGGGCGUGGAUAAACAUGAGGAUCACCCAUGUGGCGAAAGCCUAGGGAGAAGGCGGAAUGCUAC	–	–	21.5 nM	16.3 nM
ACAGCUGAAGGAUAUACUUGGGAAAAAAAAAAAAAAAAAAAACAUGAGGAUCACCCAUGUAGAAGGUCAGCUGA	103 nM	60 nM	–	–
CAAUUCCGAGGAUAUACAUGAGGAUCACCCAUGUCGGGCCUCAGCGUUUAGCGCCUAAGUAGAAGGUGGGUUUC	42.9 nM	40.4 nM	–	–
UCUGGUCGAGGAUAUACAUGAGGAUCACCCAUGUUGAUCAAGCGACUUCGGUCGCAAUGUAGAAGGCGACCAGA	627 nM	182 nM	–	–
UCAGGCUUCGAGAAGGACAUGAAUCGUAGCAUUGCUACGAUGAAUUAUACAUGAGGAUCACCCAUGUAGGAUAUCGGAGUCUGC	–	6.34 nM	–	–
GUCGGAAACGACAAACGUAGCAUACGAGAAGGCUGAUCCACGACAUGAGGAUCACCCAUGUAUUUAGAGGAUAUUGGAUGCUAC	–	–	126 nM	20.3 nM
GGUGGACAUGAGGAUCACCCAUGUGAGGAUAUCGGCUGGCUAGCGGCGGAUGGCUUCUCGAGAAGGCGCAUUGU	86.4 nM	75 nM	–	–
UAUAUAUAGGCAGGAUAUACAUGAAUAUAUAAUAUAUUAUAUAAUAUAACAUGAGGAUCACCCAUGUAGAAGGGCCAUAAUAUA	67 nM	106 nM	–	–
UGUACUAUAAGGUUAAUUGUAUAUUGAGAAGGCAUACACAUGAGGAUCACCCAUGUAACAUGGAAUGAGGAUAUCAUUAUGUAC	–	–	17.3 nM	14.4 nM
CUGUUACAUGAGGAUCACCCAUGUGAGGAUAUGGUUCGGUACUGUCCUGUCGCGUACUCCAGAAGGCACGUGUC	29.4 nM	29.9 nM	–	–
AUAGAAGACUAGAAGGAUUUAGUUGUAUAUUGUCGAGGUAUAUAAUUAGGUAGGAUAUGGGACAUGAGGAUCACCCAUGUUUUG	–	–	28.2 nM	15.4 nM
AGUACUCAAAGAGUACCCAUACGGACAUGAGGAUCACCCAUGUAGGAUAUGCUACUCAAAGAGUAGUAGAAGGACAUGUUCCUC	12.4 nM	43.6 nM	–	–
GCGAUUUUGUAAGGAUAUACACGAGUUUUAAGUGUAGAAGGUACUUACAUGAGGAUCACCCAUGUAUAAAUGUAUAAUAGUCGC	–	–	9.11 nM	7.51 nM
CGCAAGUAUACAUGAGGAUCACCCAUGUCAGAUAGGGUAAUCAGAAGGUACAAUUAGAGAUAGAGUAAGGAUAUGAAAUUUGCG	–	–	865 nM	314 nM
GGGUACAUCGGAGGAUAUCAUGAAAAUACAUGAGGAUCACCCAUGUCGAUGGAGACAUCGGAGAUUGAGAAGGCCGAUGUACCG	–	–	11.9 nM	6.01 nM
GCGAUUUUGUAGAAGGUACGUUAUAAGACAAUGUAAGGAUAUACUGACAUGAGGAUCACCCAUGUAUAAUUAGUUUACAGUCGC	–	–	7.74 nM	5.91 nM
AAAAAGUGAGGAUAUGCACUGUCCUGUAGACGCGAGCAGUUGUAGAAGGCACAUGAGGAUCACCCAUGUUUAAA	25.1 nM	22.5 nM	–	–
GGAGCACACAUUAACAUGAGGAUCACCCAUGUCAAAAGACAUGAGGAUAUGGAUCCGAAAAGGAUCCAGAAGGCAUAGUGCUCC	–	–	301 nM	15.7 nM
UUGUUCUGAGGAUAUACAUGAGGAUCACCCAUGUGUUUCUGCUUGGUGUCUUGCGUAUGUAGAAGGCUGUUCUC	36.5 nM	36.3 nM	–	–

Sequence	apparent Kd [1]	apparent Kd [2]	apparent Kd [3]	apparent Kd [4]
AGCUGUGGCCGAGGAUAUCUAAUAACUCAAACCGAAAUAUAAUCGGACAUGAGGAUCACCCAUGUAGAGAAGGCGGUCUCAGCA	84.6 nM	154 nM	–	–
UAAUAUUUAUGAUAUUAUUACAUUAGAAGGCUAGACAUGUGGAUACAUGAGGAUCACCCAUGUAUAGAGGAUAUAGACAUAUAU	31.8 nM	53.6 nM	–	–
UAUGAACAUGAGGAUCACCCAUGUGGUACGAUCACAGGAUAUCACCUCGGACGUGCGAUGUGAGAAGGGUGAUGGU	–	–	81.6 nM	29.4 nM
GAUUUCUAAGGAUAUACUGAUGUUCCUAAGUCUAGCGGCUCACAUGAGGAUCACCCAUGUAGAAGGUGGAGGUU	27.8 nM	30.1 nM	–	–
GUAGCUAUCGGAGGAUAUUCAUACCGGAAACGGACAUGAGGAUCACCCAUGUGGCGAAAGCCUUGGGAGAAGGCCGAUCGCUAC	–	–	239 nM	8.45 nM
AUUAUUUUGUAGAAGGACGACUAUUAAUAUAUCGUAGGAUAUACUAUUUACAUGAGGAUCACCCAUGUUUAAAUGGAACAAUGU	4.99 nM	6.23 nM	–	–
CAGUUAAAAGUGAGGUCUUCGACAUGAGGAUCACCCAUGUACGAGGAUAUGUAAUAUACGGUAUAGCAGAAGGCGUAUGGGUGU	20.9 nM	46.9 nM	–	–
CGUUCACAUGAGGAUCACCCAUGUCAGAUUUGGUCAGGAUAUGGUCUGCUUUCGCUAUUUCCAGAAGGGACUUUUG	–	–	28.6 nM	24.8 nM
UGAUAGGACAGAGGAUAUACCGAUAGGAUCUACUAUCGAAGAAUCCUCACAUGAGGAUCACCCAUGUAGAAGGCUGUCCUAUCU	41.6 nM	678 nM	–	–
GCAUGUGUGUAAGGAUAUGCAUCACUGAGAAAUUUAGUGAGGAAGAUCACAUGAGGAUCACCCAUGUAGAAGGUACACACGUGG	9.3 nM	54.5 nM	–	–
GAGUGGUGGAAAGGAUAUGCAUUGUUAUUCACUGUAGAAGGUUCUAACAUGAGGAUCACCCAUGUAGGACUAUUCCUGUGUUUU	–	–	13.3 nM	12.6 nM
GGUCCGAGUGUGAGGAUAUGCUGGUCCUUGGAUCAGCAGAAGGCACAUGAGGAUCACCCAUGUGGAGACGGACC	206 nM	538 nM	–	–
UUAUAAAGAGUGAGGAUAUGCUGGUCCUUGGAUCAGCAGAAGGCACAUGAGGAUCACCCAUGUAAAAUAAUAUU	28.4 nM	41.2 nM	–	–
UCGGCGCGAGGAUAUACGUUUGCUUUUUUUCGUUUUUGUGUACAUGAGGAUCACCCAUGUAGAAGGCGCGCCGC	15.2 nM	22.4 nM	–	–
AUUAUUUACAUAGGAUAUUGUUACAUGAGGAUCACCCAUGUUUUCAUGGUAUUAAUAUAUUAUUUCAAGAAGGAUGUAGUUACA	–	–	37.4 nM	20.9 nM
UUAAAUCAUGUAGGAUAUGCAUGGCGAAGCUACGCAGAAGGACAUGAGGAUCACCCAUGUUAUAGCUACCCAGUUAGGUGGCAA	82.2 nM	189 nM	–	–
GCUGACGAUGUAGGAUAUCAGUAUAAUAAAUACUGAGAAGGACAUGAGGAUCACCCAUGUAAAACUCCGUCAGCGAGGAAACUC	16.6 nM	19.4 nM	–	–
UUACCUCAUGAGAAGGACAUGAGGAUCACCCAUGUAGGAUAUCGUGGGACACUGGAAUUGAAUCUUCGGAUUCAAUAACUGUAU	–	–	349 nM	26.2 nM
GGAUAGGACAGAGGAUAUACGUGCUAGAGAUACUAGCAAAAUUUCCUCACAUGAGGAUCACCCAUGUAGAAGGCUGUCAUAUCG	14.8 nM	306 nM	–	–
CUUUAGUGAGGAUAUCAGUAGUAAUACAAUAGUAUUACUGCUGAGAAGGCACAUGAGGAUCACCCAUGUUCCUC	38.1 nM	169 nM	–	–
ACUGUUAGAGUCUUCCUUAUCACAUGAGGAUCACCCAUGUGGAGAAGGGACUGUAUCGUUAUCAGUUAGGAUAUCCAUGUGUGC	4.62 nM	4.72 nM	–	–
UCUAUGUAAGAGAAGGAGGACUUCAUGAGGAUCACCCAUGUGUUAGUACUUAGGAUAUUUGACAACAUGAGGAUCACCCAUGUC	–	–	65.7 nM	61.7 nM
UAUACAAACGAAGGAUAUGGAUACAUGAGGAUCACCCAUGUAUGUAUGAUGAUCUAGAAAAUGGGCCAGAAGGUCGUGAUUAUU	22.6 nM	62.7 nM	–	–
CAUACAGUAGUCAGGAUAUUGGAAGAGACACGGAACGAGAAGGGACAUGAGGAUCACCCAUGUAUACUGUAAAG	26.8 nM	22.6 nM	–	–
AUAUGAGAAGCAGGAUAUGUGAAAAAAAAACAUACAGAAGGGUUUAUGGAAAAACAUGAGGAUCACCCAUGUUCUUUGUGAUGA	–	–	33.5 nM	32.4 nM
CUUCGUAUAGAGGAUAUAGGAUACCUCGGUGUCCUAGAAGGCUGUACAUGAGGAUCACCCAUGUACUUCAGAUC	11.6 nM	16 nM	–	–
AAGUAGACGGUGAGGAUAUAGGUCGAACGACCGAUCUAGAAGGCACAUGAGGAUCACCCAUGUGGGUAACGUCG	17.9 nM	19.6 nM	–	–
